Measurements pooled from the literature.
Each line is one published result; the experiments were not run side by side.
Target: Carbonic anhydrase 2 (CA2, Homo sapiens, UniProt P00918)
Read-out: enzyme activity
Action: inhibitor

| SMILES | technique | endpoint | result |
| --- | --- | --- | --- |
| CC(C)c1cc2c(c(O)c1O)[C@@]13CCCC(C)(C)[C@@H]1[C@@H](O)[C@@H]2OC3=O | – | IC50 | 5.78 nM |
| NC(=S)N/N=C1/c2ccccc2[C@@H]2[C@H]1[C@@H](c1ccc(C(F)(F)F)cc1)[C@H](C(=O)c1ccc(C(F)(F)F)cc1)[C@H]2c1ccc(C(F)(F)F)cc1 (racemic) | absorbance | IC50 | 551 nM |
| Cc1ccc(NC(=O)Nc2ccc3c(c2)C=CCP(=O)(O)O3)cc1 | stopped-flow | Ki | > 10000 nM |
| CC(C)c1cc2c(c(O)c1O)[C@@]13CCCC(C)(C)[C@@H]1[C@H](OC3=O)[C@H]2O | – | Ki | 4.99 nM |
| NC(=S)N/N=C1/c2ccccc2[C@@H]2[C@H]1[C@@H](c1ccsc1)[C@H](C(=O)c1ccsc1)[C@H]2c1ccsc1 (racemic) | absorbance | IC50 | 523 nM |
| N#C[Se]CCCCOc1ccc2c(-c3ccccc3)cc(=O)oc2c1 | stopped-flow | Ki | > 100000 nM |
| NC(=S)N/N=C1/c2ccccc2[C@@H]2[C@H]1[C@@H](c1cccs1)[C@H](C(=O)c1cccs1)[C@H]2c1cccs1 (racemic) | absorbance | IC50 | 510 nM |
| O=C(Nc1ccc2c(c1)C=CCP(=O)(O)O2)c1ccc([N+](=O)[O-])cc1 | stopped-flow | Ki | > 10000 nM |
| CC(C)c1cc2c(c(O)c1O)[C@@]1(C(=O)O)CCCC(C)(C)[C@@H]1CC2 | – | Ki | 4.2 nM |
| O=C(Nc1ccc2c(c1)C=CCP(=O)(O)O2)c1cccs1 | stopped-flow | Ki | > 10000 nM |
| COc1ccc(C(=O)[C@@H]2[C@@H](c3ccc(OC)cc3)[C@@H]3c4ccccc4/C(=N/NC(N)=S)[C@@H]3[C@H]2c2ccc(OC)cc2)cc1 (racemic) | absorbance | IC50 | 992 nM |
| O=C(Nc1ccc2c(c1)C=CCP(=O)(O)O2)c1ccco1 | stopped-flow | Ki | > 10000 nM |
| CC(C)c1cc2c(c(O)c1O)[C@@]13CCCC(C)(C)[C@@H]1C[C@@H]2OC3=O | – | IC50 | 5.47 nM |
| O=C(Nc1ccc2c(c1)C=CCP(=O)(O)O2)c1ccc(F)cc1 | stopped-flow | Ki | > 10000 nM |
| Cc1c(Cl)c(=O)oc2cc(OCCCC[Se]C#N)ccc12 | stopped-flow | Ki | > 100000 nM |
